Published values of several laboratories.
Lines come from different studies, so protocols differ.
Target: Serine/threonine-protein kinase ULK1 (ULK1, Homo sapiens, UniProt O75385)
One construct used (O75385 1-1050): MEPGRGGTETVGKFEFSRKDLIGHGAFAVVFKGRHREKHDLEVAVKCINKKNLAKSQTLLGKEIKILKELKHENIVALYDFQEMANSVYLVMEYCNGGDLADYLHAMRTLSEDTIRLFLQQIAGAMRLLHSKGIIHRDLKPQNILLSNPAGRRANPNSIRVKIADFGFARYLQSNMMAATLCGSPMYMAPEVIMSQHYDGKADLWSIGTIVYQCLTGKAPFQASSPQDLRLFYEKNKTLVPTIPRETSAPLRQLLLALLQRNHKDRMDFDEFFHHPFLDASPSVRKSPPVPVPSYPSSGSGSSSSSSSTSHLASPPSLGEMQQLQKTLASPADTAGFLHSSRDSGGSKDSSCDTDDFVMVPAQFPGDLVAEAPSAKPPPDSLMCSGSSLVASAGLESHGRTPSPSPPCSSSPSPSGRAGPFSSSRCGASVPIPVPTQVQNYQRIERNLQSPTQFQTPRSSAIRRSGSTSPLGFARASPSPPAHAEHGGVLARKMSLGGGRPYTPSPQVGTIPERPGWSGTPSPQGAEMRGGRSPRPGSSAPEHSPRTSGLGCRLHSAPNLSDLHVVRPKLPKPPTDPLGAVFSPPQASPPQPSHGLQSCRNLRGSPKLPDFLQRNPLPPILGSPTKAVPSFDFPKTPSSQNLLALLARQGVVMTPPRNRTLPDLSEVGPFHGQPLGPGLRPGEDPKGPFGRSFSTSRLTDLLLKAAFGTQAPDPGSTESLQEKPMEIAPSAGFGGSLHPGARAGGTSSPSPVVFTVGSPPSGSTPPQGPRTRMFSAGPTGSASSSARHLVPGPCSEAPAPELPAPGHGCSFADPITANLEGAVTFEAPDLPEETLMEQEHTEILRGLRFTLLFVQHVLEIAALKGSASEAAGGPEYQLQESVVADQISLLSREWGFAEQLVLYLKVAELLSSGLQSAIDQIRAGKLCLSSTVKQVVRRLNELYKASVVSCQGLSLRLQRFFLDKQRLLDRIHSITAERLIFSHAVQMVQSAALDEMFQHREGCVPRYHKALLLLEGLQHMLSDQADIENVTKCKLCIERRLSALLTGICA

| SMILES | assay | conditions | quantity | value |
| --- | --- | --- | --- | --- |
| c1cc(CN2CCOCC2)cc(Nc2ncc(C3CC3)c(NCCc3c[nH]cn3)n2)c1 | enzyme activity, inhibitor, radiometric | 1 µM | remaining activity | 24% |
| c1ccc(CNc2nc(N3CCOc4ccccc43)nc3c2CCCC3)cc1 | target engagement in cells, inhibitor, chemoproteomics | 20 mM | inhibition | -9% |
| Cc1nn(CC(F)(F)F)cc1Nc1ncc(C2CC2)c(NCCCNC(=O)C2CCC2)n1 | enzyme activity, inhibitor, radiometric | 1 µM | remaining activity | 58% |
| O=C1NC(=O)c2cc(Nc3ccc(F)cc3)c(Nc3ccc(F)cc3)cc21 | cell-free assay | 0.5 µM | remaining signal | 102% |
| CCC(=N\O)/C(C)=C/c1ccc(F)cc1 | cell-free assay, competition with immobilised ligand | 1 µM | remaining binding | 85% |
| O=C(NCCCNc1ccnc(Nc2cccc(NC(=O)N3CCCC3)c2)n1)C1CCC1 | enzyme activity, inhibitor, radiometric | 1 µM | remaining activity | 75% |
| COc1ccc(Nc2ncc(C(F)(F)F)c(NC3CC3)n2)cc1OC | thermal stability, DSF | 10 µM | ΔTm | 9.5 °C |
| O=C(NCc1ncc(C(F)(F)F)cc1Cl)c1ccc2c(c1)C1(CCS(=O)(=O)CC1)[C@@H](C1CC1)N2S(=O)(=O)c1ccc(F)cc1 | cell-free assay, competition with immobilised ligand | 1 µM | remaining binding | 80% |
| N#CCCc1ccc2c(c1)-c1[nH]c3ccc([N+](=O)[O-])cc3c1CC(=O)N2 | cell-free assay | 0.5 µM | remaining signal | 94.2% |
| CCOCCn1cc(C(=O)Nc2ccc(-n3nc(-c4cccnc4)cc3C(F)(F)F)cn2)ccc1=O | cell-free assay, competition with immobilised ligand | 1 µM | remaining binding | 76% |
| COc1cc(/C=C/C(=O)CC(=O)/C=C/c2ccc(O)c(OC)c2)ccc1O | enzyme activity, inhibitor | 1 µM | activity vs control | 88% |
| CN1CC(Oc2cnc(C#N)cc2-c2ccn3nc(NC(=O)C4CC4)cc3c2)C1 | enzyme activity, inhibitor | 1 µM | inhibition | -1% |
| C#Cc1cccc(Nc2ncnc3cc(OCCOC)c(OCCOC)cc23)c1 | cell-free assay | 0.5 µM | remaining signal | 113% |
| CC(=O)N1CCC(c2ccc(C(=O)NC(=N)N)cc2C(F)(F)F)CC1 | cell-free assay, competition with immobilised ligand | 1 µM | remaining binding | 100% |
| Cc1nn(CC(F)(F)F)cc1Nc1nccc(NCCCNC(=O)C2CCC2)n1 | enzyme activity, inhibitor, radiometric | 1 µM | remaining activity | 96% |
| COc1cccc(CNC(=O)c2nc3scc(COCc4ccc(C(=O)O)cc4)c3c(=O)[nH]2)c1 | cell-free assay, competition with immobilised ligand | 1 µM | remaining binding | 74% |
| O=C(NCCCNc1nc(Nc2cccc(NC(=O)N3CCCC3)c2)ncc1I)c1cccs1 | enzyme activity, inhibitor, radiometric | 1 µM | remaining activity | 4% |
| CO[C@H]1CC[C@H](CNc2ccc(S(=O)(=O)NC(=O)c3ccc(N4CCN(CC5=C(c6ccc(Cl)cc6)CC(C)(C)CC5)CC4)cc3Oc3cnc4[nH]ccc4c3)cc2[N+](=O)[O-])CC1 | cell-free assay, competition with immobilised ligand | 1 µM | remaining binding | 82% |
| COc1cccc2c(NCc3ccccc3)nc(-n3c(N)nc4ccccc43)nc12 | target engagement in cells, inhibitor, chemoproteomics | 20 mM | inhibition | -8.3% |
| CCc1ccccc1C(=O)Nc1n[nH]c2c(C)c(F)c(C3C(C#N)=C(C)N(C)C(C)=C3C#N)cc12 | cell-free assay, competition with immobilised ligand | 1 µM | remaining binding | 29% |
| FC(F)(F)Oc1cccc(-c2cnc3ccc(-c4ccncc4)nn23)c1 | enzyme activity, inhibitor, radiometric | 1 µM | activity vs control | 114% |
| Brc1cnc(Nc2cccc(CN3CCOCC3)c2)nc1NCCc1c[nH]cn1 | enzyme activity, inhibitor, radiometric | 1 µM | remaining activity | 3% |
